ChEMBL document CHEMBL1137337, “Design, synthesis, and biological evaluation of new cyclic melanotropin peptide analogues selective for the human melanocortin-4 receptor” (J Med Chem, 2006)
pEC50, pIC50: −log10 of the molar value. Active and inactive are the calls of the source. The rule behind the calls is not given here.

Tests used:
Melanocortin receptor 4 [1] = biological target: T1, Melanocortin receptor 4 (Homo sapiens, UniProt P32245); assay: Activity at hMC4R transfected in HEK293 cells assessed as intracellular cAMP accumulation relative to MT2; type: functional, cell-based; design: concentration or dose not given beside the values
T1 sequence (P32245 whole entry): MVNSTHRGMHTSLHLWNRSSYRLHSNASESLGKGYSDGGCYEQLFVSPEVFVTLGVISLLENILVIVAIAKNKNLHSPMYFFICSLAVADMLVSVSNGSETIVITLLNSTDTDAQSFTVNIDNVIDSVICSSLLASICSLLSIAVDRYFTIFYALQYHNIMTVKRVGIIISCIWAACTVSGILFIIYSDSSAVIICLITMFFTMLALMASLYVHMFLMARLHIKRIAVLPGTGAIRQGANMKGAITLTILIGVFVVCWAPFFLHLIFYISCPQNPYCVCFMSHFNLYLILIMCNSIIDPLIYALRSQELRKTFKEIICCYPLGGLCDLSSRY

Melanocortin receptor 3 [2] = biological target: T2, Melanocortin receptor 3 (Homo sapiens, UniProt P41968); assay: Activity at hMC3R transfected in HEK293 cells assessed as intracellular cAMP accumulation; type: functional, cell-based
T2 sequence (P41968 whole entry): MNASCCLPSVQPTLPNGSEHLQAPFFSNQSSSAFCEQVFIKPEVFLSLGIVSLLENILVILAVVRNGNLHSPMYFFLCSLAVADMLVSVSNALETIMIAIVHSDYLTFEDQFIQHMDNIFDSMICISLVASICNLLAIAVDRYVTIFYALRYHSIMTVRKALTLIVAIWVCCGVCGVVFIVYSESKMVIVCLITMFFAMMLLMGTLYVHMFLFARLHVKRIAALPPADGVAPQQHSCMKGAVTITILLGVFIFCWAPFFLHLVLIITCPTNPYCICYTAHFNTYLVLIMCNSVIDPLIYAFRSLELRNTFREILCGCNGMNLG
Procedure, shortened: (§1)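 HEK293 cells stably carrying the human MC receptor were seeded 48 h ahead at 50 000 cells/well. They were preincubated 1 min at 37 °C in EBSS with IBMX, then exposed to peptide at 10⁻¹⁰ to 10⁻⁵ M for 3 min at 37 °C. Ice-cold Tris/EDTA stopped the reaction, and lysates were boiled 15 min. Total cAMP was measured by competitive binding kit, and EC50 was obtained by nonlinear least-squares fit.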

Melanocortin receptor 3 [3] = biological target: T2, Melanocortin receptor 3; assay: Activity at hMC3R transfected in HEK293 cells assessed as intracellular cAMP accumulation relative to MT2; type: functional, cell-based; design: concentration or dose not given beside the values
Melanocortin receptor 5 [4] = biological target: T3, Melanocortin receptor 5 (Homo sapiens, UniProt P33032); assay: Activity at hMC5R transfected in HEK293 cells assessed as intracellular cAMP accumulation; type: functional, cell-based; procedure, shortened: as §1
T3 sequence (P33032 whole entry): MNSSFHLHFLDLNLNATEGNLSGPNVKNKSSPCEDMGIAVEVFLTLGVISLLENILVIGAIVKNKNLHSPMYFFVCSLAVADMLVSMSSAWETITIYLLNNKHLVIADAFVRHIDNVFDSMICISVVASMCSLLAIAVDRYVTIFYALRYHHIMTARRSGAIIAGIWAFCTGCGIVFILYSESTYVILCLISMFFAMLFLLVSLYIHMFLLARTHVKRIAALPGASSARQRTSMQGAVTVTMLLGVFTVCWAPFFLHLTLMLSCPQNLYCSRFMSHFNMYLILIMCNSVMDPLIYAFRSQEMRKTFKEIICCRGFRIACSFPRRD

[5] = biological target: T4, Melanocyte-stimulating hormone receptor (Homo sapiens, UniProt Q01726); assay: Activity at hMC1R transfected in HEK293 cells assessed as intracellular cAMP accumulation relative to MT2; type: functional, cell-based; design: concentration or dose not given beside the values
Target sequence in this assay (Q01726 whole entry, looked up): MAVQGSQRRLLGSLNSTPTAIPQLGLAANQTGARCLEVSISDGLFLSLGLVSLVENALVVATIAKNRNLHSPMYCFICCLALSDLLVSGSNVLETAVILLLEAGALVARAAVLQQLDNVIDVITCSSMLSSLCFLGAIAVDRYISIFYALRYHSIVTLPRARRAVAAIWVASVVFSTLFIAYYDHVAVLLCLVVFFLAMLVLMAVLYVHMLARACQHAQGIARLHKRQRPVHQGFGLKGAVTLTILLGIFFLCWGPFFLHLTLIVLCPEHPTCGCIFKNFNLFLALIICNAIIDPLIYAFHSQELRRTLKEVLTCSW

Melanocortin receptor 4 [6] = biological target: T1, Melanocortin receptor 4; assay: Activity at hMC4R transfected in HEK293 cells assessed as intracellular cAMP accumulation; type: functional, cell-based; procedure, shortened: as §1
Melanocortin receptor 5 [7] = biological target: T3, Melanocortin receptor 5; assay: Displacement of [125I]NDP-alphaMSH from human MC5 receptor expressed in HEK293 cells; type: cell-based
Procedure, shortened: (§2)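 Whole-cell competition used transfected HEK293 cells seeded 48 h ahead at 100 000 cells/well. Binding buffer was MEM with 25 mM HEPES pH 7.4, 0.2% BSA, 1 mM 1,10-phenanthroline, leupeptin and bacitracin. Radioactivity was gamma-counted, and IC50 was obtained by nonlinear least-squares fit.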

Melanocortin receptor 3 [8] = biological target: T2, Melanocortin receptor 3; assay: Displacement of [125I]NDP-alphaMSH from human MC3 receptor expressed in HEK293 cells relative to MT2; type: cell-based
Procedure, shortened: (§3)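 Binding efficiency was measured in the whole-cell [¹²⁵I]NDP-α-MSH competition assay on receptor-transfected HEK293 cells (30 min, 37 °C). It is expressed as the peptide's maximal percentage specific binding relative to MTII agonist binding, with peptides tested at 10⁻¹⁰ to 10⁻⁵ M.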

[9] = biological target: T4, Melanocyte-stimulating hormone receptor; assay: Displacement of [125I]NDP-alphaMSH from human MC1 receptor expressed in HEK293 cells relative to MT2; type: cell-based; procedure, shortened: as §3
Target sequence in this assay (Q01726 whole entry, looked up): as above

Melanocortin receptor 4 [10] = biological target: T1, Melanocortin receptor 4; assay: Displacement of [125I]NDP-alphaMSH from human MC4 receptor expressed in HEK293 cells relative to MT2; type: cell-based; procedure, shortened: as §3
Melanocortin receptor 5 [11] = biological target: T3, Melanocortin receptor 5; assay: Displacement of [125I]NDP-alphaMSH from human MC5 receptor expressed in HEK293 cells relative to MT2; type: cell-based; procedure, shortened: as §3
Melanocortin receptor 5 [12] = biological target: T3, Melanocortin receptor 5; assay: Activity at hMC5R transfected in HEK293 cells assessed as intracellular cAMP accumulation relative to MT2; type: functional, cell-based
Melanocortin receptor 4 [13] = biological target: T1, Melanocortin receptor 4; assay: Displacement of [125I]NDP-alphaMSH from human MC4 receptor expressed in HEK293 cells; type: cell-based; procedure, shortened: as §2
Melanocortin receptor 3 [14] = biological target: T2, Melanocortin receptor 3; assay: Displacement of [125I]NDP-alphaMSH from human MC3 receptor expressed in HEK293 cells; type: cell-based; procedure, shortened: as §2
[15] = biological target: T4, Melanocyte-stimulating hormone receptor; assay: Displacement of [125I]NDP-alphaMSH from human MC1 receptor expressed in HEK293 cells; type: cell-based; procedure, shortened: as §2

Row | SMILES | Activity (Melanocortin receptor 4 [1]) [%] | Activity (Melanocortin receptor 3 [2]) | Activity (Melanocortin receptor 3 [3]) [%] | Activity (Melanocortin receptor 5 [4]) | Activity [5] [%] | Activity (Melanocortin receptor 4 [6]) | Activity (Melanocortin receptor 5 [7]) | Activity (Melanocortin receptor 3 [8]) [%] | Activity [9] [%] | Activity (Melanocortin receptor 4 [10]) [%] | Activity (Melanocortin receptor 5 [11]) [%] | Activity (Melanocortin receptor 5 [12]) [%] | Activity (Melanocortin receptor 3 [14]) | Activity [15] | pIC50 [15] | pIC50 (Melanocortin receptor 3 [14]) | pEC50 (Melanocortin receptor 4 [6]) | pIC50 (Melanocortin receptor 4 [13]) | Activity (Melanocortin receptor 4 [13]) | pIC50 (Melanocortin receptor 5 [7])
1 | CC(=O)N[C@H]1CCC(=O)NCCC(C(=O)N[C@@H](Cc2c[nH]c3ccccc23)C(N)=O)N(CCCCN=C(N)N)C(=O)[C@@H](Cc2ccccc2)NC(=O)[C@H](Cc2c[nH]cn2)NC1=O (stereo not given in full) | 0 | inactive | 0 | inactive | 0 | inactive | inactive | 50 | < 10 | 0 | 0 | 0 |  |  |  |  |  |  | inactive | 
2 | CC(=O)N[C@H]1CSSC[C@@H](C(=O)N(CCCCN=C(N)N)C(Cc2c[nH]c3ccccc23)C(N)=O)NC(=O)[C@@H](Cc2ccc3ccccc3c2)NC(=O)[C@H](Cc2c[nH]cn2)NC1=O (stereo in doubt) | 0 | inactive | 0 | inactive | 0 | inactive |  | 0 | < 10 | 0 | < 10 | 0 | inactive |  | < 6.00 |  |  |  | inactive | 6.68
3 | CC(=O)N[C@H]1CSSC[C@@H](C(=O)N(CCCCN=C(N)N)[C@@H](Cc2c[nH]c3ccccc23)C(N)=O)NC(=O)[C@@H](Cc2ccccc2)NC(=O)[C@H](Cc2cnc[nH]2)NC1=O |  |  |  |  |  |  |  |  |  |  |  |  |  |  | < 6.00 | < 6.00 | < 6.00 | 8.39 |  | 
4 | CC(=O)N[C@H]1CCC(=O)NCC[C@@H](C(=O)N[C@@H](Cc2c[nH]c3ccccc23)C(N)=O)N(CCCCN=C(N)N)C(=O)[C@@H](Cc2ccccc2)NC(=O)[C@H](Cc2cnc[nH]2)NC1=O |  |  |  |  |  |  |  |  |  |  |  |  |  |  | < 6.00 | < 6.00 |  |  |  | 
5 | CC(=O)N[C@H]1CSSC[C@@H](C(=O)N(CCCCN=C(N)N)[C@H](Cc2c[nH]c3ccccc23)C(N)=O)NC(=O)[C@@H](Cc2ccccc2)NC(=O)[C@H](Cc2cnc[nH]2)NC1=O |  |  |  |  |  |  |  |  |  |  |  |  |  |  |  | < 6.00 | < 6.00 | 9.15 |  | 
6 | CC(=O)N[C@H]1CSSC[C@@H](C(=O)N(CCCCN=C(N)N)[C@@H](Cc2c[nH]c3ccccc23)C(N)=O)NC(=O)[C@@H](Cc2ccccc2)NC(=O)[C@H](Cc2c[nH]cn2)NC1=O | 18 | inactive | 0 | inactive | 0 |  | inactive | 50 | < 10 | 50 | 0 | 0 |  |  |  |  |  |  |  | 
7 | CC(=O)N[C@H]1CCC(=O)NCCC[C@@H](C(=O)N[C@@H](Cc2c[nH]c3ccccc23)C(N)=O)N(CCCCN=C(N)N)C(=O)[C@@H](Cc2ccc3ccccc3c2)NC(=O)[C@H](Cc2c[nH]cn2)NC1=O | 0 | inactive | 0 | inactive | 0 | inactive | inactive | 50 | < 10 | 0 | 0 | 0 |  |  | < 5.00 | < 6.00 |  |  | inactive | 

More lines, main results first:

Row | Activity (Melanocortin receptor 4 [1]) [%] | Activity (Melanocortin receptor 3 [2]) | Activity (Melanocortin receptor 3 [3]) [%] | Activity (Melanocortin receptor 5 [4]) | Activity [5] [%] | Activity (Melanocortin receptor 4 [6]) | Activity (Melanocortin receptor 5 [7]) | Activity (Melanocortin receptor 3 [8]) [%] | Activity [9] [%] | Activity (Melanocortin receptor 4 [10]) [%] | Activity (Melanocortin receptor 5 [11]) [%] | Activity (Melanocortin receptor 5 [12]) [%] | Activity (Melanocortin receptor 3 [14]) | Activity [15] | pIC50 [15] | pIC50 (Melanocortin receptor 3 [14]) | pEC50 (Melanocortin receptor 4 [6]) | pIC50 (Melanocortin receptor 4 [13]) | SMILES | Activity (Melanocortin receptor 4 [13]) | pIC50 (Melanocortin receptor 5 [7])
8 | 0 | inactive | 0 | inactive | 0 | inactive | inactive | 0 | 0 | 50 | 0 | 0 | inactive | inactive |  |  |  |  | CC(=O)N[C@H]1CSSC[C@@H](C(=O)N[C@@H](Cc2c[nH]c3ccccc23)C(N)=O)N(CCCCN=C(N)N)C(=O)[C@@H](Cc2ccccc2)NC(=O)[C@H](Cc2c[nH]cn2)NC1=O |  | 
9 | 0 | inactive | 0 | inactive | 0 | inactive | inactive | 0 | < 10 | 0 | 0 | 0 | inactive |  | 6.00 |  |  |  | CC(=O)N[C@H]1CSSC[C@H](C(=O)N[C@@H](Cc2c[nH]c3ccccc23)C(N)=O)N(CCCCN=C(N)N)C(=O)[C@@H](Cc2ccccc2)NC(=O)[C@H](Cc2c[nH]cn2)NC1=O | inactive | 
10 |  |  |  |  |  |  |  |  |  |  |  |  |  |  |  |  |  | 8.74 | CC(=O)N[C@H]1CSSC[C@@H](C(=O)N[C@@H](Cc2c[nH]c3ccccc23)C(N)=O)N(CCCCN=C(N)N)C(=O)[C@@H](Cc2ccccc2)NC(=O)[C@H](Cc2cnc[nH]2)NC1=O |  | 
11 | < 10 | inactive | 0 | inactive | 0 |  | inactive | 50 | < 10 | 50 | 0 | 0 |  |  | 6.12 | < 6.00 | < 6.00 | 7.00 | CC(=O)N[C@H]1CCC(=O)NCCC[C@@H](C(=O)N[C@@H](Cc2c[nH]c3ccccc23)C(N)=O)N(CCCCN=C(N)N)C(=O)[C@@H](Cc2ccccc2)NC(=O)[C@H](Cc2c[nH]cn2)NC1=O |  | 
12 | 19 | inactive | 0 | inactive | 0 |  | inactive | < 10 | 0 | 50 | 0 | 0 |  | inactive |  |  |  |  | CC(=O)N[C@H]1CSSC[C@@H](C(=O)N(CCCCN=C(N)N)[C@H](Cc2c[nH]c3ccccc23)C(N)=O)NC(=O)[C@@H](Cc2ccccc2)NC(=O)[C@H](Cc2c[nH]cn2)NC1=O |  | 
